This is one part of a sample in which hits are shown more often than they occur.
G6PDH counter: counter-screen for G6PDH assay hits: L. mesenteroides G6PDH inhibition; Purified L. mesenteroides G6PDH, diaphorase/resazurin coupled fluorescence, 45 min; inhibition, % at 5 µM; hit rate 0.12% among 200,000; AID 1020
Diaph act CS: counter-screen for diaphorase-based assays: diaphorase activators and chemical reducers; Diaphorase/resazurin coupled assay, resorufin fluorescence, 16 min; hits give high values; 1 = vehicle wells, 0 = NADH-free wells; activation factor at 20 µM; hit rate 0.005% among 190,000;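 active = diaphorase activity raised at least twofold by the compound at 20 µM; inactive = activation factor below 2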
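Material: Purified diaphorase enzyme from Clostridium kluyveri | Buffer or medium: 50 mM HEPES pH 7.4 with 4.542 mM MgCl2, 0.005% Tween 20 | Times: 16 min enzyme reaction, ambient temperature | Signal: Red resorufin fluorescence at 544/590 nm excitation/emission | Measure: Increased resorufin signal from activators or reducing compounds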
Diaph inh CS: diaphorase inhibition or chemical oxidation counter-screen; diaphorase resazurin-to-resorufin fluorescence, NADH, 16 min; bacterial (C. kluyveri) enzyme, not human; inhibition, % at 20 µM; hit rate 0.69% among 190,000; AID 1217;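 active = primary screen inhibition at 20 µM above a set limit, cut at about 50% in these data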;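 note: plate controls were DMSO with full reaction for no effect and wells lacking NADH for full effect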
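Test system: Clostridium kluyveri diaphorase enzyme / Quantity: diaphorase at 0.14 U/mL in enzyme working solution / Incubation: 16-min room-temperature incubation before reading / Benchmarks: NADH-free wells as positive control, DMSO-only neutral wells / Signal: resorufin fluorescence 544/590 nm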
Lmaj promast: Leishmania major promastigote growth inhibition; inhibition, % at 10 µM; Leishmania major promastigotes, resazurin fluorescence viability; hit rate 9% among 200,000; AID 1063;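 note: promastigotes grown with compound for 44 hours at 28 °C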
PfGluPho inh: PfG6PD (Plasmodium falciparum) enzyme inhibition. PfGluPho enzyme, NADPH resazurin-diaphorase fluorescence. inhibition, % at 20 µM. hit rate 0.78% among 350,000;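 active = inhibition reaching at least a set limit at 20 µM in the primary screen, cut at about 59% in these data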;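 note: 0% = DMSO wells with substrate and 100% = DMSO wells lacking glucose-6-phosphate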
DTT redox prof: compounds producing H2O2 with reducing agent – biochemical, NIH compound library profiling, artefact control for MLSCN library redox annotation, primary screen. DTT-dependent redox cycling H2O2, phenol red/HRP absorbance; 100% = 100 µM peroxide control, 0% = buffer. activation, % at 10 µM. hit rate 0.03% among 200,000. AID 878;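 active = activation of at least 50% relative to the plate's high and low controls in the primary single-dose screen; inactive = activation below 50%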;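 note: compound incubated with DTT at 0.8 mM final as the reducing agent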
Starred values were filed as active, the others as inactive; · = no result given. Cut-off read from the data, not from the text of the source, unless noted: active = inhibition above about 50%; inactive = the rest.

SMILES	G6PDH counter	Diaph act CS	Diaph inh CS	Lmaj promast	PfGluPho inh	DTT redox prof
O=C(C[C@H]1C/C=C\CC[C@H](Cc2ccc(F)cc2)C(=O)OC[C@@H](Cc2c[nH]c3ccccc23)NC1=O)NCCO	·	·	·	·	17	·
COc1ccc(NC(=S)N2CCN(Cc3ccco3)CC2)c(OC)c1	4	0.9	14	-5	-23	1
O=C(N/N=C/c1ccccc1OCc1ccccc1)c1cccs1	-3	0.9	14	17	-3	0
C=CCNc1oc(-c2cccc(Cl)c2)nc1C#N	·	·	·	·	4	·
O=C(CN1CCOCC1)NN=C1CCCCCCCCCCC1	-3	0.9	10	52*	-6	0
COc1cc(CN2CCN(C(=O)CC(C)C)CC2)cc(OC)c1O	53*	0.6	39	22	-3	-3
COc1cc(CNCCc2ccccc2)ccc1OCc1ccc(Cl)nc1	6	0.9	7	100*	50	0
CCC(c1nnnn1CCc1ccccc1)N(Cc1ccco1)Cc1cc2cccc(C)c2[nH]c1=O (stereo not given)	-5	0.9	12	99*	12	1
CN1C(=O)C2(NC(=O)c3ccccc3N2C)c2ccccc21 (stereo not given)	·	·	·	·	10	·
CC(NC(=O)Nc1ccccc1)C(c1ccccc1)N1CCOCC1 (stereo not given)	3	1.1	-8	52*	13	0
O=C(Cn1ncc(Cl)c(Cl)c1=O)N1CCc2ccccc21	10	1	-2	87*	-6	-1
COC(=O)c1ccc(-n2c(C)cc(C(=O)COC(=O)CC3Sc4ccccc4NC3=O)c2C)cc1 (stereo not given)	8	0.8	22	65*	33	0
Cc1nnc(NC(=O)C2CC(=O)N(c3ccccc3)C2)s1 (stereo not given)	·	·	·	·	-2	·
CCOC(=O)/C(C#N)=N/Nc1ccc(S(=O)(=O)N2CCc3ccccc32)cc1	0	0.8	20	-2	-6	1
CN(C)CCn1nnc2c(=O)oc3ccccc3c21	8	0.9	7	-8	-7	0
COc1cccc(N2CCN(C3CCCC(C)C3)CC2)c1 (stereo not given)	-21	0.9	8	69*	3	0
COc1ccc(O)c(/C=N/NC(=O)c2ccc(CSc3nc(C)cc(C)n3)cc2)c1	-8	0.9	10	99*	-16	0
COc1ccccc1Nc1n[nH]c(=S)s1	8	0.8	22	-4	51	-2
COc1ccccc1N1CCN(C(CNS(=O)(=O)c2cc(F)ccc2F)c2cccnc2)CC1 (stereo not given)	6	1.1	-9	90*	20	1
Cc1ccccc1OCC(=O)N1N=C(c2cccnc2)CC1(O)C(F)(F)F (stereo not given)	-12	0.8	17	51*	-5	-1
COc1ccc(C2c3[nH]c4ccccc4c3CCN2Cc2cccn2-c2ncccn2)cc1C (stereo not given)	12	1.2	-21	71*	-9	-1
O=C(CSc1ccc(-c2cccnc2)nn1)Nc1ccc(F)cc1	·	·	·	·	-2	·
Oc1cccc(NC(=S)Nc2ccc(SC(F)F)cc2)c1	-6	0.9	13	61*	8	1
OCC1(Cc2ccccc2)CCN(Cc2cnc(-c3ccc(Cl)cc3)nc2)CC1	11	0.8	17	-4	1	-1
COc1ccc(/C=C/C(=O)NC(=S)NN2CCCCC2c2cccnc2)cc1OC (stereo not given)	-2	0.8	23	25	19	0
SMILES	G6PDH counter	Diaph act CS	Diaph inh CS	Lmaj promast	PfGluPho inh	DTT redox prof
CN(C)n1cnc2ccsc2c1=O	8	0.9	11	0	0	0
COc1cc(OC)c(S(=O)(=O)Nc2ccc(C)cn2)cc1NC(C)=O	-7	0.9	11	-1	-5	0
COc1ccc(C[C@H]2CN3C(=NC[C@H]3C)N2CCNC(=O)c2ccc(C)c(Br)c2)cc1	4	1	-4	53*	-11	0
O=C(O)CCC(=O)NNc1nc2ccccc2nc1-c1ccccc1	15	1	0	-2	22	0
Cc1ccc(S(=O)(=O)/C(C#N)=C/c2c(N3CC(C)OC(C)C3)nc3c(C)cccn3c2=O)cc1 (stereo not given)	7	0.7	26	97*	-5	0
CCOCCCNC(=O)/C(C#N)=C/c1ccc(C(=O)OC)cc1	3	1	3	58*	5	-2
CCCCn1c(SCC(=O)Nc2cc(C(F)(F)F)ccc2Cl)nnc1C(CC)N(C)C (stereo not given)	1	0.9	10	82*	-6	·
COc1ccc(S(=O)(=O)NCC2CCCN(C(=O)CCC(F)(F)F)C2)cc1 (stereo not given)	·	·	·	·	-16	·
CN=c1scc(C)n1/N=C/c1ccc(O)cc1O	7	0.9	11	58*	5	1
CCOC(=O)c1c(NC(=O)CC2Nc3ccccc3NC2=O)sc(C)c1C (stereo not given)	-7	0.9	8	58*	3	1
COc1ccc(OC)c(Nc2nc(-c3sc(NC(=O)C(C)(C)C)nc3C)cs2)c1	3	0.8	17	93*	22	-7
CN(C)c1ccc(/C=N/NC(N)=S)cc1[N+](=O)[O-]	3	0.9	14	-3	7	-1
Cc1cc(C)c(OCCCCN2CCC(C)CC2)c(Br)c1	5	0.9	13	98*	-13	0
CCc1ccccc1NC(=O)NNS(=O)(=O)c1cc(C)ccc1C	·	·	·	·	19	·
OC1(c2cccc(F)c2)CCN(Cc2ccncc2)CC1	8	0.8	23	94*	-7	0
Cn1cnc2ncnn2c1=S	·	·	·	·	-4	·
O=C(NC1CCCCC1)c1ccc2c(c1)OCO2	·	·	·	·	8	·
C/C(=N\Nc1nc2c(s1)CCCC2)c1ccccc1	0	0.9	12	52*	41	0
Cc1cccc(C)c1Oc1nc(-c2ccccc2)ncc1S(=O)(=O)c1ccccc1	-9	0.9	7	54*	6	3
CCN1CCN(c2cc(N3CCN(C(=O)c4ccco4)CC3)c3c4c(onc24)-c2ccccc2C3=O)CC1	·	·	·	·	68*	·
COc1ccc2cc(/C=N/NC(=O)c3ccc(CN(c4cccc(Cl)c4Cl)S(C)(=O)=O)cc3)c(Cl)nc2c1	2	1	0	80*	3	0
COCCN1C2=C(C(=O)CC(C)(C)C2)C(c2ccc(OC)c(OC)c2)C2=C1CC(C)(C)CC2=O	·	·	·	·	-7	·
O=C(N/N=C/c1cccc(O)c1)C(=O)N1CCCCCC1	·	·	·	·	-13	·
O=S(=O)(c1ccc2c(c1)OCCO2)N1CCN(c2ncnc3sccc23)CC1	-1	0.9	13	60*	4	0
CCNC(=O)NC(=O)COC(=O)CCCSc1nc2ccccc2s1	2	0.8	16	-4	-12	0
Cc1ccc(N2CC(C(=O)Nc3cccnc3)CC2=O)cc1C (stereo not given)	·	·	·	·	5	·
CCOC(=O)c1cnc2oc3ccccc3n2c1=O	·	·	·	·	16	·

Source: PubChem
